Laboratory results taken from ChEMBL document CHEMBL1135584, “2-Amino-6-arylthio-9-[2-(phosphonomethoxy)ethyl]purine bis(2,2,2-trifluoroethyl) esters as novel HBV-specific antiviral reagents” (J Med Chem, 2002).

Key:
[1] = Cytotoxic concentration of compound required for 50% extinction of HuH-6 cells; format: functional; details: Homo sapiens
How it was run: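 HuH-6 cells (parent of HB611) seeded at 1 × 10⁵ cells/mL, cultured 3 days at 37 °C, 5% CO₂ in DMEM with 10% FBS plus compound; MTS added, further 2 h at 37 °C; viability by absorbance at 490 nm; CC50 determined.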

Hepatitis B virus = assay: Concentration required to inhibit 50% of cytoplasmic HBV-DNA synthesis
Human alphaherpesvirus 1 = assay: Anti-HSV-1 activity of the compound; format: functional, organism-based

Row | Compound | CC50 [1] | IC50 (Hepatitis B virus) | IC50 (Human alphaherpesvirus 1)
1 | COc1cccc(Sc2nc(N)nc3c2ncn3CCOCP(=O)(OCC(F)(F)F)OCC(F)(F)F)c1 | > 1000 µM | 0.04 µM | 
2 | Cc1cccc(Sc2nc(N)nc3c2ncn3CCOCP(=O)(OCC(F)(F)F)OCC(F)(F)F)c1 | 150 µM | 0.09 µM | 
3 | CCCOc1ccc(Sc2nc(N)nc3c2ncn3CCOCP(=O)(OCC(F)(F)F)OCC(F)(F)F)cc1 | 250 µM | 0.87 µM | 
4 | Cc1ccccc1Sc1nc(N)nc2c1ncn2CCOCP(=O)(OCC(F)(F)F)OCC(F)(F)F | 340 µM | 0.08 µM | 
5 | Nc1nc(Sc2ccc3ccccc3c2)c2ncn(CCOCP(=O)(OCC(F)(F)F)OCC(F)(F)F)c2n1 | 198 µM | 0.09 µM | 
6 | Cc1ccc(Sc2nc(N)nc3c2ncn3CCOCP(=O)(OCC(F)(F)F)OCC(F)(F)F)cc1 | 110 µM | 0.06 µM | 
7 | Nc1nc(Sc2ccccc2)c2ncn(CCOCP(=O)(OCC(F)(F)F)OCC(F)(F)F)c2n1 | > 1000 µM | 0.05 µM | 25 µM
8 | Nc1nc(Sc2ccc([N+](=O)[O-])cc2)c2ncn(CCOCP(=O)(OCC(F)(F)F)OCC(F)(F)F)c2n1 | 380 µM | 0.52 µM | 
9 | CCc1ccc(Sc2nc(N)nc3c2ncn3CCOCP(=O)(OCC(F)(F)F)OCC(F)(F)F)cc1 | 170 µM | 0.4 µM | 
10 | Nc1nc(Sc2ccc(OC(F)(F)F)cc2)c2ncn(CCOCP(=O)(OCC(F)(F)F)OCC(F)(F)F)c2n1 | 820 µM | 0.06 µM | 
11 | CCOc1ccc(Sc2nc(N)nc3c2ncn3CCOCP(=O)(OCC(F)(F)F)OCC(F)(F)F)cc1 | > 1000 µM | 0.64 µM | 
12 | CCCCOc1ccc(Sc2nc(N)nc3c2ncn3CCOCP(=O)(OCC(F)(F)F)OCC(F)(F)F)cc1 | 260 µM | > 1 µM | 
13 | CC(C)c1ccc(Sc2nc(N)nc3c2ncn3CCOCP(=O)(OCC(F)(F)F)OCC(F)(F)F)cc1 | 170 µM | 0.98 µM | 
14 | COc1ccc(Sc2nc(N)nc3c2ncn3CCOCP(=O)(O)OCC(F)(F)F)cc1 |  | 0.07 µM | 
15 | Nc1nc(Sc2ccc(Cl)cc2)c2ncn(CCOCP(=O)(OCC(F)(F)F)OCC(F)(F)F)c2n1 | 62 µM | 0.12 µM | 
16 | CC(C)COc1ccc(Sc2nc(N)nc3c2ncn3CCOCP(=O)(OCC(F)(F)F)OCC(F)(F)F)cc1 | 100 µM | 0.84 µM | 
17 | CC(C)Oc1ccc(Sc2nc(N)nc3c2ncn3CCOCP(=O)(OCC(F)(F)F)OCC(F)(F)F)cc1 | 350 µM | 0.29 µM | 
18 | COc1ccccc1Sc1nc(N)nc2c1ncn2CCOCP(=O)(OCC(F)(F)F)OCC(F)(F)F | > 1000 µM | 0.08 µM | 
19 | Nc1ncnc2c1ncn2CCOCP(=O)(O)O [ADEFOVIR] | > 1000 µM | 0.2 µM | 
20 | COc1ccc(Sc2nc(N)nc3c2ncn3CCOCP(=O)(OCC(F)(F)F)OCC(F)(F)F)cc1 [ALAMIFOVIR] | > 1000 µM | 0.03 µM | 
21 | Nc1ccn([C@@H]2CS[C@H](CO)O2)c(=O)n1 [LAMIVUDINE] | > 1000 µM | 2.2 µM | 
